The record followed here is ChEMBL document CHEMBL4390675, “Dopamine D4 Receptor-Selective Compounds Reveal Structure-Activity Relationships that Engender Agonist Efficacy” (J Med Chem, 2019).

Data set [1] deals with T1, D(3) dopamine receptor (Homo sapiens, UniProt P35462). The data set can be described thus: Antagonist activity at human D3 receptor expressed in CHOK1 cells assessed as inhibition of dopamine-induced beta-arrestin recruitment measured after 90 mins by luminescence assay. It is filed as cell-based. The method in brief:
(§1)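 Antagonist-mode PathHunter β-arrestin assay in CHO-K1 cells stably expressing human D2R long isoform or D3R, seeded overnight. Compound dilutions in PBS with 0.2 μM metabisulfite were co-incubated with an EC80 dopamine concentration for 90 min at 37 °C. Detection reagent was added for 45–60 min at room temperature, then luminescence was read. Values are % of dopamine EC80 response, from nonlinear regression of triplicate runs, n = 3–4.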

The target in data set [2] is T2, D(4) dopamine receptor (Homo sapiens, UniProt P21917).
T2 sequence (P21917 whole entry): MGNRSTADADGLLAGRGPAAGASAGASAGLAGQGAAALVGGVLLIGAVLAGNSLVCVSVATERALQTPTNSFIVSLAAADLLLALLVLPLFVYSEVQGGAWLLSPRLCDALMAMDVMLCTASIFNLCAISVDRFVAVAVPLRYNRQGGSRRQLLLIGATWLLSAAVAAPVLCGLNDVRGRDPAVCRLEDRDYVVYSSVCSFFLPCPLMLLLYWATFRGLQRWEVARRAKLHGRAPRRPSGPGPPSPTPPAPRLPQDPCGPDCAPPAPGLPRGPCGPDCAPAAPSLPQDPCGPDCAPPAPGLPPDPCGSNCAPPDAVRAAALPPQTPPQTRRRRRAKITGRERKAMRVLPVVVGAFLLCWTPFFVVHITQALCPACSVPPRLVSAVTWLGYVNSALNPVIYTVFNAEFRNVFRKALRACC
Nature of the data set: Agonist activity at human D4 receptor expressed in CHOK1 cells assessed as inhibition of forskolin-induced cAMP accumulation measured after 30 mins by Eu-cAMP tracer based TR-FRET assay. It is filed as functional, cell-based. The method in brief: (§2)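 LANCE Ultra TR-FRET cAMP assay in CHO-K1 cells stably expressing human D2R long isoform or D4R. Cells were plated in HBSS/5 mM HEPES/0.2 μM metabisulfite, then immediately given compound plus forskolin (10 μM final) for 30 min at room temperature. Eu-cAMP tracer and ULight-anti-cAMP were added for 2 h in the dark. Values are % of maximal dopamine signal, nonlinear regression of triplicate runs, n = 3–4.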

For data set [3], the target named is T1, D(3) dopamine receptor. Nature of the data set: Displacement of [3H]N-methylspiperone from human D3 receptor expressed in HEK293 cell membranes measured after 60 mins by scintillation counting method. The method in brief: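 HEK293 cells stably expressing human D3R; membranes in EBSS buffer pH 7.4, stored at −80 °C. 20 μg protein/well with 0.4 nM [3H]N-methylspiperone (final), half-log dilutions in 30% DMSO, in triplicate. 60 min at room temperature, then GF/B filtration. Nonspecific binding with 10 μM (+)-butaclamol.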

Data set [4] concerns the target T2, D(4) dopamine receptor. Nature of the data set: Displacement of [3H]N-methylspiperone from human D4.4 receptor expressed in HEK293 cell membranes measured after 60 mins by scintillation counting method. The gist of the method:
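Frozen HEK293 membranes stably expressing human D4.4R (30 μg/well) in EBSS-bicarbonate buffer, pH 7.4, were incubated with 0.4 nM [3H]N-methylspiperone and half-log compound dilutions (30% DMSO vehicle) for 60 min at room temperature. Nonspecific binding was defined by 10 μM (+)-butaclamol. Samples were filtered on GF/B filters and counted by scintillation.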

Data set [5] addresses T3, D(2) dopamine receptor (Homo sapiens, UniProt P14416). Nature of the data set: Agonist activity at human D2L receptor expressed in CHOK1 cells assessed as induction of beta-arrestin recruitment measured after 90 mins by luminescence assay. It is filed as cell-based. The gist of the method: (§3)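 PathHunter enzyme-complementation assay in CHO-K1 cells stably expressing human D2R long isoform, D3R or D4R, seeded overnight in Ham's F12/10% FBS. Compounds were diluted in PBS with 0.2 μM sodium metabisulfite and applied at multiple concentrations for 90 min at 37 °C. Detection reagent was added for 45–60 min at room temperature, then luminescence was read. Values are % of maximal dopamine response, from nonlinear regression of triplicate runs, mean ± SEM, n = 3–4.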
Background: Recruitment of arrestin is a read-out of receptor activation apart from second messengers.

For data set [6], the target named is T3, D(2) dopamine receptor. Nature of the data set: Antagonist activity at human D2L receptor expressed in CHOK1 cells assessed as inhibition of dopamine-induced beta-arrestin recruitment measured after 90 mins by luminescence assay relative to control. It is filed as cell-based. The method in brief: as §1
The target in data set [7] is T3, D(2) dopamine receptor. The data set can be described thus: Antagonist activity at human D2L receptor expressed in CHOK1 cells assessed as inhibition of dopamine-induced beta-arrestin recruitment measured after 90 mins by luminescence assay. The data set is classed as cell-based. The method in brief: as §1
In data set [8] the target is T2, D(4) dopamine receptor. The data set can be described thus: Antagonist activity at human D4 receptor expressed in CHOK1 cells assessed as inhibition of dopamine-induced beta-arrestin recruitment measured after 90 mins by luminescence assay. It is filed as cell-based. The note with it: read-out: IC50.
Data set [9] deals with T1, D(3) dopamine receptor. Nature of the data set: Agonist activity at human D3 receptor expressed in CHOK1 cells assessed as induction of beta-arrestin recruitment measured after 90 mins by luminescence assay. It is filed as cell-based. The gist of the method:
as §3

In data set [10] the target is T3, D(2) dopamine receptor. Nature of the data set: Antagonist activity at human D2L receptor expressed in CHOK1 cells assessed as suppression of dopamine-induced inhibition of forskolin-stimulated cAMP accumulation measured after 30 mins by Eu-cAMP tracer based TR-FRET assay relative to dopamine. It is filed as cell-based. The note with it: 0.5 h. In general terms: Cyclic AMP is a second messenger, typically raised through Gs and lowered through Gi signalling.

Data set [11] addresses T3, D(2) dopamine receptor. The data set can be described thus: Agonist activity at human D2L receptor expressed in CHOK1 cells assessed as inhibition of forskolin-induced cAMP accumulation measured after 30 mins by Eu-cAMP tracer based TR-FRET assay. It is filed as cell-based. The method in brief: as §2
Data set [12] concerns the target T2, D(4) dopamine receptor. Nature of the data set: Agonist activity at human D4 receptor expressed in CHOK1 cells assessed as induction of beta-arrestin recruitment measured after 90 mins by luminescence assay. It is filed as cell-based. The method in brief: as §3
Data set [13] deals with T2, D(4) dopamine receptor. Nature of the data set: Antagonist activity at human D4 receptor expressed in CHOK1 cells assessed as suppression of dopamine-induced inhibition of forskolin-stimulated cAMP accumulation measured after 30 mins by Eu-cAMP tracer based TR-FRET assay. It is filed as functional, cell-based.
For data set [14], the target named is T4, D(4) dopamine receptor (Homo sapiens) (UniProt P21917).
T4 sequence (whole entry): T2 sequence (P21917 whole entry)
Nature of the data set: Agonist activity at human D4 receptor expressed in CHOK1 cells assessed as inhibition of forskolin-induced cAMP accumulation measured after 30 mins by Eu-cAMP tracer based TR-FRET assay relative to dopamine. The data set is classed as functional, cell-based. The gist of the method:
as §2

In data set [15] the target is T3, D(2) dopamine receptor. The data set can be described thus: Agonist activity at human D2L receptor expressed in CHOK1 cells assessed as inhibition of forskolin-induced cAMP accumulation measured after 30 mins by Eu-cAMP tracer based TR-FRET assay relative to dopamine. The data set is classed as cell-based. The note with it: 0.5 h.
For data set [16], the target named is T4, D(4) dopamine receptor (Homo sapiens). The data set can be described thus: Antagonist activity at human D4 receptor expressed in CHOK1 cells assessed as inhibition of dopamine-induced beta-arrestin recruitment measured after 90 mins by luminescence assay relative to control. Set-up: concentration or dose not given beside the values. The data set is classed as cell-based.

Data set [17] shares this target. Nature of the data set: Agonist activity at human D4 receptor expressed in CHOK1 cells assessed as induction of beta-arrestin recruitment measured after 90 mins by luminescence assay relative to control. The data set is classed as cell-based. The gist of the method: as §3
In data set [18] the target is T3, D(2) dopamine receptor. The data set can be described thus: Agonist activity at human D2L receptor expressed in CHOK1 cells assessed as induction of beta-arrestin recruitment measured after 90 mins by luminescence assay relative to control. It is filed as cell-based. The method in brief:
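PathHunter enzyme-complementation assay in CHO-K1 cells stably expressing human D2R long isoform, seeded 2625 cells/well and incubated overnight. Compounds diluted in PBS with 0.2 μM sodium metabisulfite, tested at multiple concentrations, 90 min at 37 °C. Detection reagent then 45–60 min at room temperature, luminescence read. Normalized to maximal dopamine response. Nonlinear regression of triplicate runs, n = 3–4.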

Data set [19] concerns the target T4, D(4) dopamine receptor (Homo sapiens). Nature of the data set: Antagonist activity at human D4 receptor expressed in CHOK1 cells assessed as suppression of dopamine-induced inhibition of forskolin-stimulated cAMP accumulation measured after 30 mins by Eu-cAMP tracer based TR-FRET assay relative to dopamine. It is filed as functional, cell-based. Further details: concentration or dose not given beside the values; call rule not given here.

For data set [20], the target named is T1, D(3) dopamine receptor. The data set can be described thus: Antagonist activity at human D3 receptor expressed in CHOK1 cells assessed as inhibition of dopamine-induced beta-arrestin recruitment measured after 90 mins by luminescence assay relative to control. The data set is classed as cell-based. The gist of the method: as §1
Data set [21] has as its target T1, D(3) dopamine receptor. Nature of the data set: Agonist activity at human D3 receptor expressed in CHOK1 cells assessed as induction of beta-arrestin recruitment measured after 90 mins by luminescence assay relative to control. It is filed as cell-based. The gist of the method: as §3
Data set [22] has as its target T2, D(4) dopamine receptor. The data set can be described thus: Displacement of [3H](R)-(+)-7-OH-DPAT from human D4.4 receptor expressed in HEK293 cell membranes measured after 90 mins by scintillation counting method. The gist of the method:
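HEK293 cells stably expressing human D4.4R; membranes used fresh in 50 mM Tris, 10 mM MgCl2, 1 mM EDTA, pH 7.4. 60 μg protein/well with 3 nM [3H]-(R)-(+)-7-OH-DPAT (final), half-log dilutions in 30% DMSO, in triplicate. 90 min at room temperature, then GF/B filtration. Nonspecific binding with 10 μM (+)-butaclamol.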

Structures are written as SMILES.

T3 sequence (P14416 whole entry, canonical isoform): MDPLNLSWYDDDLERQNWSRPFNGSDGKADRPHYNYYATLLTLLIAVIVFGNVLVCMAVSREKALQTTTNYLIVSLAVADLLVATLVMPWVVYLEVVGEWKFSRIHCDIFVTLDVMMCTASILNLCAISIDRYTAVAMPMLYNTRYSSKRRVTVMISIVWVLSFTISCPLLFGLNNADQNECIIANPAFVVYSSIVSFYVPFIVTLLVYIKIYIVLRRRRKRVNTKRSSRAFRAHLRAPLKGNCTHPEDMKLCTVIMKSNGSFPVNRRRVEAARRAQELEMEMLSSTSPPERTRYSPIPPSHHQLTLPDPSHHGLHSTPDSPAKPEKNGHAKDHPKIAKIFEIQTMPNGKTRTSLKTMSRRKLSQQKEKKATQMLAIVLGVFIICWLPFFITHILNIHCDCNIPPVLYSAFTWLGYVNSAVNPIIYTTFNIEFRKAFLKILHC
T1 sequence (P35462 whole entry, canonical isoform): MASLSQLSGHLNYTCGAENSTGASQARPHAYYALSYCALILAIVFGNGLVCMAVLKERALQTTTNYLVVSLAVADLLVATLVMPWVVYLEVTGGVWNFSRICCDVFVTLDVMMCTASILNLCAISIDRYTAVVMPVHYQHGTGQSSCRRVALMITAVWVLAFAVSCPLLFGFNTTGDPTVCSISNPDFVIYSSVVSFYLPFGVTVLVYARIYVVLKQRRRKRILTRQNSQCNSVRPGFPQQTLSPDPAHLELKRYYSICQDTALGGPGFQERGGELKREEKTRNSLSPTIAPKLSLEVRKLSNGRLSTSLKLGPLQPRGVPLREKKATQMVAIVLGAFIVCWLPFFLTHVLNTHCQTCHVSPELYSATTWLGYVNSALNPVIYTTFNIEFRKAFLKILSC

Usually IC50 stands for the midpoint of a concentration-inhibition curve. The EC50 is the midpoint of the concentration-response curve. One may read the Ki as a measure of affinity in units of concentration, obtained from inhibition or displacement. With `O=C(CN1CCN(c2ccc(Cl)cn2)CC1)Nc1cncnc1`, the 50% inhibitory concentration (IC50) entry in data set [1] is “Not Active”; in data set [7], “Not Active”; in data set [8], > 100 µM; in data set [13], > 100 µM. In addition, the EC50 entry in [2], in data set [5], in data set [9], in [11] and in [12] was “Not Active” in each case. For the same compound, the Ki in data set [3] and in data set [4] was > 50 µM in each case. The INH result in data set [6] is listed as “Not Active”. For the same compound, the “inhibition (INH)” value in data set [10] amounted to 76.2%.
One may read the Emax as the size of the effect at its maximum, as opposed to the concentration needed. The term inhibition denotes the change of the read-out against control, counted positive when it falls. For `O=C(CN1CCN(c2ccccn2)CC1)Nc1cccnc1`, the IC50 result is “Not Active” in data set [1], “Not Active” in data set [7], 25.8 µM in data set [8] and 86.5 µM in data set [13]. The figures for the EC50 in data set [2] (read-out: EC50), in data set [9] (read-out: EC50) and in data set [12] (read-out: EC50) were 1.07 µM, 2.8 µM and 2.66 µM, respectively. For the same compound, the Ki in [3] was > 50 µM; in data set [4], 6.41 µM. Besides, the Emax in [14] is 47.3%; in data set [15], 38.6%; in data set [17], 19%; in data set [18], 21.3%. Also, the inhibition in data set [16] and in data set [19] was 100% in each case. For the same compound, the “inhibition (INH)” value in [10] stood at 100%.
For `CCc1cccc(NC(=O)CN2CCN(c3ccccn3)CC2)c1`, the values for the EC50 in data set [2] (read-out: EC50) and in [12] (read-out: EC50) were 0.0287 µM and 0.133 µM, respectively. Moreover, the inhibition in data set [20] stood at 100%; in [16], 59.7%; in data set [19], 58.4%. In addition, the Emax in data set [14] was found to be 58%; in data set [21] it was 44.7%; in data set [15], 18.8%; in [17] it was 26.2%; in [18] it was 18.7%. For the same compound, the results for the Ki in data set [4] and in data set [22] were 0.0679 µM and 0.00223 µM, respectively. The IC50 stood at 0.37 µM in data set [8] and 1.31 µM in [13]. Further, the “inhibition (INH)” value in data set [10] came out at 88%.
